Measured values gathered from unrelated publications.
Target: Discoidin domain-containing receptor 2 (DDR2, Homo sapiens, UniProt Q16832)

| Compound | observed | mode | method | tested at | quantity | result |
| --- | --- | --- | --- | --- | --- | --- |
| COc1cc2nccc(Oc3ccc(NC(=O)c4c5n(n(-c6ccc(F)cc6)c4=O)CCCC5)cc3)c2cc1OC | enzyme activity | inhibitor | – | 0.1 µM | inhibition | 20% |
| Cc1cnc(NC2CCOCC2)nc1-n1cnc(C(=O)NC(CN)c2cc(F)cc(Cl)c2)c1 (stereo not drawn) | enzyme activity | inhibitor | radiometric | 1 µM | remaining activity | 102% |
| N#CCCc1ccc2c(c1)-c1[nH]c3ccc([N+](=O)[O-])cc3c1CC(=O)N2 | cell-free assay | – | – | 0.5 µM | remaining signal | 105% |
| Cc1cc(NC(=O)c2cccc(S(F)(F)(F)(F)F)c2)cc(-n2ccn3nc(-c4cccnc4)cc23)c1 | cell-free assay | – | competition with immobilised ligand | 1 µM | remaining binding | 18.2% |
| Cc1ccc(NC(=O)c2ccc(C)c(C(F)(F)F)c2)cc1C#Cc1nn(C2CCC(O)CC2)c2ncnc(N)c12 (stereo not drawn) | cell-free assay | – | – | 10 µM | remaining signal | 16% |
| CCN(CC)CCNC(=O)c1c(C)[nH]c(/C=C2\C(=O)Nc3ccc(F)cc32)c1C | enzyme activity | inhibitor | – | 10 µM | inhibition | 31% |
| FC(F)(F)c1ccc2c(c1)nc(-c1cccnc1)n2C1CC1 | cell-free assay | – | competition with immobilised ligand | 1 µM | remaining binding | 100% |
| C=CC(=O)Nc1cc(Nc2nccc(Nc3cc(Cl)c(F)cc3C(C)(C)O)n2)c(OC)cc1N1CC[C@@H](N(C)C)C1 | enzyme activity | inhibitor | – | 1 µM | inhibition | 1% |
| COc1cc2c(N3CCN(C(=O)Nc4ccc(OC(C)C)cc4)CC3)ncnc2cc1OCCCN1CCCCC1 | cell-free assay | – | – | 0.5 µM | remaining signal | 102% |
| C[C@@H]1CN(c2cc(-c3n[nH]c4ccc(OC5(C)CC5)cc34)ncn2)C[C@H](C)O1 | cell-free assay | – | competition with immobilised ligand | 0.1 µM | remaining binding | 82% |
| O=C(Nc1cnn(-c2csc(C(=O)NC3COC3)c2)c1)Nc1c(F)cccc1Cl | enzyme activity | inhibitor | – | 5 µM | remaining activity | 96.6% |
| Cc1ccc(C(=O)NCc2ccsc2)cc1C#Cc1cn(C(C)C)c2ncnc(N)c12 | enzyme activity | inhibitor | – | 1 µM | activity vs control | 4% |
| Cc1[nH]c(/C=C2\C(=O)Nc3ccc(F)cc32)c(C)c1C(=O)N[C@H]1CCN(C(=O)N(C)C)C1 | enzyme activity | inhibitor | – | 1 µM | remaining activity | 107% |
| CNC(=O)c1cc(Oc2ccc(NC(=O)Nc3ccc(Cl)c(C(F)(F)F)c3)cc2)ccn1 | enzyme activity | inhibitor | – | 0.3 µM | inhibition | 108% |
| CNC(=O)Nc1ccc2c(c1)CC[C@@]21OC(=O)N(CC(=O)N(Cc2ccc(F)cc2)[C@@H](C)C(F)(F)F)C1=O | cell-free assay | – | competition with immobilised ligand | 1 µM | remaining binding | 75% |
| CCCOc1ccc(OC)c(F)c1C(=O)c1ccc(C(=O)N[C@@H]2CNC[C@H]2NC(=O)c2ccc3[nH]ncc3c2)cc1 | enzyme activity | inhibitor | – | 10 µM | remaining activity | 103% |
| Cc1c[nH]c2nccc(Oc3c(F)cc(Nc4cc(Cl)nc(N)n4)cc3F)c12 | cell-free assay | – | competition with immobilised ligand | 0.1 µM | remaining binding | 57% |
| CNC(=O)c1cc2c(Oc3ccc(NC(=O)C4(C(=O)Nc5ccc(F)cc5)CC4)cc3)ccnc2cc1OC | enzyme activity | inhibitor | radiometric | 1 µM | inhibition | 104% |
| Nc1ncnc2occ(-c3ccc(NC(=O)Nc4cc(C(F)(F)F)ccc4F)cc3)c12 | cell-free assay | – | – | 20 µM | remaining signal | 1.4% |
| COc1cc(Cl)c(C(=O)N[C@@H](CN[C@H]2CC[C@@H](N)CC2)Cc2ccc(C#N)cc2)cc1-c1ccc(CN[C@H](C)c2ccc(C)cc2)o1 | enzyme activity | inhibitor | – | 1 µM | remaining activity | 104% |
| O=C(Nc1ccc(Oc2ccc(F)cc2)cc1)N1CCc2ncccc2[C@H]1c1ccc(F)cc1 | cell-free assay | – | competition with immobilised ligand | 1 µM | remaining binding | 100% |
| CCN(CC)CCNC(=O)c1c(C)[nH]c(/C=C2\C(=O)Nc3ccc(F)cc32)c1C | enzyme activity | inhibitor | – | 1 µM | remaining activity | 103% |
| CCC(=O)N[C@H]1CC[C@@H](C(=O)N(C)c2ccc(-c3nc4ccccc4o3)cc2)C1 | cell-free assay | – | competition with immobilised ligand | 1 µM | remaining binding | 100% |
| CC(C)(C)c1nc(-c2cccc(NS(=O)(=O)c3c(F)cccc3F)c2F)c(-c2ccnc(N)n2)s1 | enzyme activity | inhibitor | radiometric | 1 µM | remaining activity | 14% |
